Hits are enriched below; roughly 2.3% of the tested compounds scored in any of these assays.
PLAP activator: human PLAP activation; P05187; purified PLAP enzyme, luminescent substrate read-out; hits give high values; activation fold at 20 µM; 96,000 tested, 1.2% active; AID 696; in the data active = activation fold above about 2
tolC growth inh: E. coli tolC mutant growth inhibition; growth inhibition, % at 10 µM (by protocol); 65,000 tested, 2.2% active; E. coli BW25113 tolC mutant growth, OD615; AID 573;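 active = growth inhibition at or above a cutoff equal to the mean over every tested compound plus 3 SD, cut at about 60% in these data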;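 note: growth measured after 20 h incubation at 37 °C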
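Test system: tolC-deleted E. coli BW25113; medium: LB with kanamycin 50 µg/mL; compound: single-point testing at 10 µM; incubation: 20 h compound exposure of bacteria at 37 °C; signal: OD at 615 nm; evaluation: growth inhibition in percent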
Ecoli WT expand: E. coli BW25113 growth inhibition, expanded screen; growth inhibition, % at 100 µM; OD600 absorbance; AID 710; 98,000 tested, 0.15% active;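 active = growth inhibition above about 50% at one test dose, limit read from the data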;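 note: growth measured after 20 h incubation at 37 °C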
HePTP inh: human HePTP phosphatase inhibition. recombinant HePTP phosphatase activity, OD absorbance. 110,000 tested, 0.64% active. P35236. inhibition, % at 20 µM; in the data active = inhibition above about 50%;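 note: plate controls were vehicle for no effect and reference inhibitor for full effect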
Target sequence (P35236 whole entry, looked up): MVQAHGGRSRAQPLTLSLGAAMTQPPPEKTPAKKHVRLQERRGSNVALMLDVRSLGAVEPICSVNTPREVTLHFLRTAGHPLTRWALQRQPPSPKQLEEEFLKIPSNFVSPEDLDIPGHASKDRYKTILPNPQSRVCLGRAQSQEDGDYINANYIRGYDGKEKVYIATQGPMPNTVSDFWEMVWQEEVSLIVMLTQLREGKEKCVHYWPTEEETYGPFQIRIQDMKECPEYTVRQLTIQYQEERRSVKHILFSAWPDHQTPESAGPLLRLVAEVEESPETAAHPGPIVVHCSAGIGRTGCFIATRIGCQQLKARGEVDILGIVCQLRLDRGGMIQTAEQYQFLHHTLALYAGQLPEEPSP
AP complement: alternative pathway complement inhibition, orthogonal assay; Human serum alternative complement pathway, LPS-coated ELISA, C3 deposition; tested in compound mixtures; AID 1235; 62,000 tested, 0.08% active; inhibition, % at 5 µM;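 active = inhibition above 30% in each of the two pooled mixtures holding the compound, so the lower value exceeds 30%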;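 note: 0% = serum in Mg-EGTA without compound and 100% = EDTA serum blank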
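Test system – human serum alternative complement pathway, C3 deposition on LPS-coated wells · Buffer or medium – diluted human serum in Mg2+-EGTA GVB++ · Compound dosing – 5 µM each compound, pools of ten, 50 µM per pool · Schedule – 1 h serum-compound exposure at 37 °C · Measured by – Anti-C3 ELISA, OD 450 nm · Read-out basis – percent inhibition of C3 deposition onto LPS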
An asterisk follows results filed as active.

CCOc1ccc(NC(=O)CN(c2ccc(OC)c(Cl)c2)S(=O)(=O)c2ccccc2)cc1 was read as HePTP inh -10.4.
Screening O=C(CCSc1nc(-c2ccco2)cc(C(F)(F)F)n1)N1CCCc2ccccc21 returned PLAP activator 1.6, tolC growth inh 76.8*, Ecoli WT expand -17.0, HePTP inh 4.4 and AP complement 14.7.
`COc1ccc(/C(O)=C2/C(=O)C(=O)N(CC3CCCO3)C2c2cccc(OC)c2)cc1` (centres undefined) gave tolC growth inh 100.0*, Ecoli WT expand 0.0, HePTP inh 0.5 and AP complement 13.1.
For COc1ccc(C(=O)N2CCN(Cc3cccc(Oc4ccccc4)c3)CC2)cc1OC the results were HePTP inh -8.3.
For COc1ccc(-n2c(SC)nc3sc4c(c3c2=O)CCCC4)cc1 the results were HePTP inh 9.5.
For Cc1cc(C(=O)CSc2nc3ccccc3o2)c(C)n1C1CC1 the results were PLAP activator 0.9, tolC growth inh 76.5*, Ecoli WT expand -6.0, HePTP inh 4.7 and AP complement 2.1.
Screening CCc1cc(/C(Cc2ccccn2)=N\O)c(O)cc1O returned PLAP activator 1 and Ecoli WT expand 5.0.
Oc1cccc(C=NC2CCCCC2)c1 was read as HePTP inh 63.9*.
Cc1cccc(OCC(=O)Nc2ccccc2F)c1C was read as HePTP inh 10.9.
Screening COC(=O)c1c(NC(=O)CCc2ccccc2)sc2c1CCCC2 returned HePTP inh -20.2.
For Cc1ccc([N+](=O)[O-])cc1-c1ccc(/C=C2/C(=O)NN(c3ccc(Cl)cc3)C2=O)o1 the results were HePTP inh 94.1*.
`CC(C)n1c(N2CCN(CC(=O)NCc3cccs3)CC2)nc2ccccc21` gave PLAP activator 2*, tolC growth inh 5.3, Ecoli WT expand -4.0, HePTP inh 5.1 and AP complement -2.7.
CC(C)N(Cc1nc(-c2ccc(Cl)cc2)no1)C(=O)c1cccs1 was read as PLAP activator 1, tolC growth inh 68.2*, Ecoli WT expand -1.0, HePTP inh 3.2 and AP complement 25.7.
C=CCN1C(=O)/C(=C/c2cccc([N+](=O)[O-])c2)C(=O)NC1=S was read as HePTP inh 9.9.
For CCc1cc(/C(Cc2ccc3ccccc3n2)=N\O)c(O)cc1O the results were PLAP activator 1.1, tolC growth inh 97.5*, Ecoli WT expand 17.0 and AP complement 10.0.
Screening COc1cc(/C=C2/SC(=S)N(CC(=O)O)C2=O)cc(Cl)c1O returned HePTP inh 97.7*.
Screening COC(=O)C1=NN(C(=O)c2cccc([N+](=O)[O-])c2)C(O)(c2ccccc2)C1 (centres undefined) returned HePTP inh 103.9*.
Screening O=C(c1cccc([N+](=O)[O-])c1)N1CCc2ccccc2C1 returned HePTP inh -1.9.
Screening Cc1ccc(C23CC4CC(CC(C(=O)Nc5ccc(F)cc5F)(C4)C2)C3)cc1 returned HePTP inh 71.5*.
For CCOc1ccc(-c2[nH]ncc2Oc2cccc(OC)c2)c(O)c1 the results were PLAP activator 2.6*, tolC growth inh 98.6*, Ecoli WT expand 15.0, HePTP inh -12.0 and AP complement -19.3.
Screening CCCC(=O)Nc1nnc(COc2ccccc2)s1 returned HePTP inh 7.4.
COc1ccc(-n2c(Cc3cccn3C)nnc2SCC(=O)Nc2ccc(C)c(Cl)c2)cc1 was read as PLAP activator 1.4, tolC growth inh 74.8*, Ecoli WT expand -18.0, HePTP inh 3.3 and AP complement 22.2.
CCOC(=O)c1cc(-c2ccc(/C=N\n3cnnc3)o2)ccc1Cl was read as PLAP activator 0.9, tolC growth inh 2.9, Ecoli WT expand 0.0, HePTP inh -5.8 and AP complement -29.5.
CSc1nc(-c2ccco2)nn1C(=O)c1cccs1 was read as PLAP activator 1, tolC growth inh -0.6, Ecoli WT expand -12.0, HePTP inh -8.0 and AP complement 1.1.
Screening O=C(c1c(F)c(F)c(F)c(F)c1F)N1CCN(c2cccc(C(F)(F)F)c2)CC1 returned PLAP activator 1.1, tolC growth inh 49.4, Ecoli WT expand -14.0, HePTP inh 2.3 and AP complement 5.4.
For O=c1/c(=C/c2cc(Cl)ccc2OCc2ccccc2Cl)sc2nc3ccccc3n12 the results were HePTP inh 11.4.
Screening Cc1cc(NS(=O)(=O)c2ccc(NC(=O)COc3ccccc3C(C)C)cc2)no1 returned PLAP activator 1.5, tolC growth inh 61.9*, Ecoli WT expand -2.0, HePTP inh 13.2 and AP complement 11.6.
Clc1cccc(CSc2nc3ccncc3[nH]2)c1 was read as PLAP activator 2.4* and Ecoli WT expand 13.0.
Cc1ccc(-n2c(O)c(/C=C3\C=Nc4ccccc43)c(=O)[nH]c2=S)cc1 was read as HePTP inh 4.3.
Screening O=C(COc1cccc(OC(F)F)c1)Nc1ccc(SC(F)F)cc1 returned PLAP activator 0.8, tolC growth inh 70.0*, Ecoli WT expand 5.0, HePTP inh -5.0 and AP complement 1.6.
For COc1ccc(NC(=O)CSc2ncn[nH]2)c([N+](=O)[O-])c1 the results were PLAP activator 1 and Ecoli WT expand 9.0.
`COc1ccc(CCNC(=O)c2cc3sc(Cl)cc3n2C)cc1OC` gave PLAP activator 1.9, tolC growth inh 62.8*, Ecoli WT expand 0.0, HePTP inh 4.1 and AP complement -8.2.
For Cc1nn(Cc2cccc(F)c2)c(C)c1NC(=O)c1ccc(COc2ccccc2Cl)cc1 the results were PLAP activator 2* and Ecoli WT expand -12.0.
O=C(COc1ccccc1Cl)NC(=O)NC1CCCC1 was read as PLAP activator 0.7, tolC growth inh 24.2, Ecoli WT expand 10.0, HePTP inh 0.7 and AP complement -0.2.
COC(=O)C1=C(C)N(C)C(C)=C(C(=O)OC)C1c1cccc(Cl)c1 was read as HePTP inh 2.2.
`COc1ccc(Cl)c(NC(=O)CSc2nc(C)cc(C)n2)c1` gave HePTP inh -2.8.
Screening O=C(NC1CCCC1)c1sc(=S)n2c1[nH]c(=O)c1ccccc12 returned PLAP activator 1.1, tolC growth inh 100.0*, Ecoli WT expand 1.0, HePTP inh -4.4 and AP complement 8.2.
Screening CC(=O)c1sc(Nc2nc3ccc(F)cc3s2)nc1C returned PLAP activator 2.3*, tolC growth inh 60.1, Ecoli WT expand -4.0, HePTP inh 2.6 and AP complement 18.8.
Screening CCn1cc(C(=O)NN)c(=O)c2cc(F)c(N3CCCCCC3)cc21 returned HePTP inh -2.4.
COc1ccc(N(C2CSC2)S(=O)(=O)c2ccccc2)cc1 was read as PLAP activator 1.1, tolC growth inh 63.9*, Ecoli WT expand -7.0, HePTP inh -1.6 and AP complement 4.9.

Source: PubChem BioAssay
